According to ChEMBL document CHEMBL4406854, “Synthesis and in-vitro anti-HIV-1 evaluation of novel pyrazolo[4,3-c]pyridin-4-one derivatives” (Eur J Med Chem, 2019):
Active and inactive are the calls of the source. The calls are words filed in the database; no cut-off is given here.

System: not listed separately
Test: Cytotoxicity against human TZM-bl cells assessed as reduction in cell viability incubated for 48 hrs by MTT assay
Format: cell-based
Conditions: not given
Procedure, shortened: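 TZM-bl cells (10^4/well) were seeded overnight at 37 °C in humidified 5% CO2. Serial two-fold dilutions were added, with AZT as control, for 48 h. Viability was read by MTT, and CC50 (concentration leaving 50% of cells viable) was obtained by non-linear regression.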

| SMILES | CC50 at 48 h [µM] |
| --- | --- |
| Cc1cc(C)cc(-n2ncc3c(=O)[nH]c(C)cc32)c1 | 679 |
| Cc1cc2c(cnn2-c2ccc(F)c(F)c2)c(=O)[nH]1 | 133 |
| Cc1cc2c(cnn2-c2cccc(F)c2)c(=O)[nH]1 | 159 |
| Cc1cc2c(cnn2-c2ccccc2)c(=O)[nH]1 | 708 |
| Cc1cc2c(cnn2-c2ccc(Cl)cc2)c(=O)[nH]1 | 260 |
| Cc1cc2c(cnn2-c2ccc(Br)cc2)c(=O)[nH]1 | 79.8 |
| Cc1cc2c(cnn2-c2cc(F)cc(F)c2)c(=O)[nH]1 | 130 |
| Cc1cc2c(cnn2-c2ccc(C(C)(C)C)cc2)c(=O)[nH]1 | 45.9 |
| Cc1ccc(-n2ncc3c(=O)[nH]c(C)cc32)cc1 | 383 |
| COc1cccc(-n2ncc3c(=O)[nH]c(C)cc32)c1 | 553 |
| Cc1cn([C@H]2C[C@H](N=[N+]=[N-])[C@@H](CO)O2)c(=O)[nH]c1=O [ZIDOVUDINE] | 872 |
| Cc1cc2c(cnn2-c2ccc(C(F)(F)F)cc2)c(=O)[nH]1 | 100 |
| Cc1cc2c(cnn2-c2cccc(Br)c2)c(=O)[nH]1 | 72.6 |
| Cc1cc2c(cnn2-c2ccc(Cl)c(Cl)c2)c(=O)[nH]1 | 93.5 |
| Cc1cc2c(cnn2-c2cc(Cl)cc(Cl)c2)c(=O)[nH]1 | 93.5 |
| Cc1cc2c(cnn2-c2ccc(C)c(C)c2)c(=O)[nH]1 | 93.4 |
| Cc1cc2c(cnn2-c2cccc(C(F)(F)F)c2)c(=O)[nH]1 | 34.1 |

System: Human immunodeficiency virus 1
Test: Antiviral activity against HIV1 VB59 infected in human TZM-bl cells incubated for 48 hrs by bright Glo-luciferase reporter gene assay
Format: functional, organism-based
Conditions: Human immunodeficiency virus 1, VB59, TZM-bl
Procedure, shortened: (§1)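 TZM-bl cells (10^4/well, seeded the day before) were infected with pre-titrated HIV-1 VB59 or UG070 stocks for 2 h. Serial two-fold dilutions at sub-toxic concentrations were then added, with AZT as control, for 48 h. Britelite plus luciferase substrate was added and RLU measured. IC50 was derived from percent inhibition against infected untreated and uninfected controls.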

| SMILES | IC50 [µM] |
| --- | --- |
| Cc1cc(C)cc(-n2ncc3c(=O)[nH]c(C)cc32)c1 | 3.67 |
| Cc1cc2c(cnn2-c2ccc(F)c(F)c2)c(=O)[nH]1 | > 192 |
| Cc1cc2c(cnn2-c2cccc(F)c2)c(=O)[nH]1 | > 206 |
| Cc1cc2c(cnn2-c2ccccc2)c(=O)[nH]1 | 121 |
| Cc1cc2c(cnn2-c2ccc(Cl)cc2)c(=O)[nH]1 | > 193 |
| Cc1cc2c(cnn2-c2ccc(Br)cc2)c(=O)[nH]1 | 138 |
| Cc1cc2c(cnn2-c2cc(F)cc(F)c2)c(=O)[nH]1 | > 192 |
| Cc1cc2c(cnn2-c2ccc(C(C)(C)C)cc2)c(=O)[nH]1 | > 178 |
| Cc1ccc(-n2ncc3c(=O)[nH]c(C)cc32)cc1 | 58.1 |
| COc1cccc(-n2ncc3c(=O)[nH]c(C)cc32)c1 | 247 |
| Cc1cc2c(cnn2-c2ccc(C(F)(F)F)cc2)c(=O)[nH]1 | > 171 |
| Cc1cc2c(cnn2-c2cccc(Br)c2)c(=O)[nH]1 | 139 |
| Cc1cc2c(cnn2-c2ccc(Cl)c(Cl)c2)c(=O)[nH]1 | > 171 |
| Cc1cc2c(cnn2-c2cc(Cl)cc(Cl)c2)c(=O)[nH]1 | > 171 |
| Cc1cc2c(cnn2-c2ccc(C)c(C)c2)c(=O)[nH]1 | 126 |
| Cc1cc2c(cnn2-c2cccc(C(F)(F)F)c2)c(=O)[nH]1 | 128 |

System: not listed separately
Test: Therapeutic index, ratio of CC50 for human TZM-bl cells to IC50 for antiviral activity against HIV1 VB59 infected in human TZM-bl cells
Format: toxicity, cell-based
Conditions: read-out: Ratio CC50/IC50
Procedure, shortened: (§2)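 TI = CC50/IC50. CC50 came from 48 h MTT viability of TZM-bl cells. IC50 came from 48 h luciferase read-out in TZM-bl cells infected for 2 h with HIV-1 UG070 or VB59 and then treated with two-fold dilutions at sub-toxic concentrations.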

| SMILES | selectivity ratio |
| --- | --- |
| Cc1cc(C)cc(-n2ncc3c(=O)[nH]c(C)cc32)c1 | 185 |
| Cc1cc2c(cnn2-c2ccccc2)c(=O)[nH]1 | 5.86 |
| Cc1cc2c(cnn2-c2ccc(Br)cc2)c(=O)[nH]1 | 0.58 |
| Cc1ccc(-n2ncc3c(=O)[nH]c(C)cc32)cc1 | 6.6 |
| COc1cccc(-n2ncc3c(=O)[nH]c(C)cc32)c1 | 2.24 |
| Cc1cc2c(cnn2-c2cccc(Br)c2)c(=O)[nH]1 | 0.52 |
| Cc1cc2c(cnn2-c2ccc(C)c(C)c2)c(=O)[nH]1 | 0.74 |

System: Human immunodeficiency virus 1
Test: Antiviral activity against HIV1 UG070 infected in human TZM-bl cells incubated for 48 hrs by bright Glo-luciferase reporter gene assay
Format: functional, organism-based
Conditions: Human immunodeficiency virus 1, UG070, TZM-bl
Procedure, shortened: as §1

| SMILES | IC50 [µM] |
| --- | --- |
| Cc1cc(C)cc(-n2ncc3c(=O)[nH]c(C)cc32)c1 | 2.79 |
| Cc1cc2c(cnn2-c2ccccc2)c(=O)[nH]1 | 444 |
| Cc1ccc(-n2ncc3c(=O)[nH]c(C)cc32)cc1 | 229 |
| COc1cccc(-n2ncc3c(=O)[nH]c(C)cc32)c1 | > 196 |

System: not listed separately
Test: Therapeutic index, ratio of CC50 for human TZM-bl cells to IC50 for antiviral activity against HIV1 UG070 infected in human TZM-bl cells
Format: toxicity, cell-based
Conditions: read-out: Ratio CC50/IC50
Procedure, shortened: as §2

| SMILES | selectivity ratio |
| --- | --- |
| Cc1cc(C)cc(-n2ncc3c(=O)[nH]c(C)cc32)c1 | 243 |
| Cc1ccc(-n2ncc3c(=O)[nH]c(C)cc32)cc1 | 1.67 |

System: Human immunodeficiency virus 1
Test: Antiviral activity against HIV1 92/BR/018 infected in human TZM-bl cells incubated for 48 hrs by bright Glo-luciferase reporter gene assay
Format: functional, organism-based
Conditions: Human immunodeficiency virus 1, 92/BR/018, TZM-bl
Procedure, shortened: (§3)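 TZM-bl cells (HeLa-derived, expressing CD4/CXCR4/CCR5, with an LTR-driven luciferase reporter) were seeded at 10^4 cells/well overnight. Cells were infected with pre-titrated virus for 2 h, then given serial two-fold dilutions of sub-toxic compound concentrations and incubated 48 h. Luciferase substrate was added and RLU read. IC50 was taken from percent inhibition versus infected untreated controls. NVP and AZT served as controls.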

| SMILES | IC50 [µM] |
| --- | --- |
| Cc1cc(C)cc(-n2ncc3c(=O)[nH]c(C)cc32)c1 | 7.42 |
| Cc1ccnc2c1NC(=O)c1cccnc1N2C1CC1 [NEVIRAPINE] | 0.3 |

System: not listed separately
Test: Therapeutic index, ratio of CC50 for human TZM-bl cells to IC50 for antiviral activity against HIV1 92/BR/018 infected in human TZM-bl cells
Format: toxicity, cell-based
Conditions: read-out: Ratio CC50/IC50
Procedure, shortened: (§4)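 TI = CC50/IC50. CC50 came from TZM-bl cells (10^4/well) exposed to serial two-fold dilutions for 48 h at 37 °C, 5% CO2, with MTT viability and non-linear regression fitting. IC50 came from TZM-bl cells infected 2 h, treated with sub-toxic two-fold dilutions for 48 h, with luciferase RLU read-out.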

| SMILES | selectivity ratio |
| --- | --- |
| Cc1cc(C)cc(-n2ncc3c(=O)[nH]c(C)cc32)c1 | 91 |
| Cc1ccnc2c1NC(=O)c1cccnc1N2C1CC1 [NEVIRAPINE] | 1990 |

System: Human immunodeficiency virus 1
Test: Antiviral activity against HIV1 N119 infected in human TZM-bl cells incubated for 48 hrs by bright Glo-luciferase reporter gene assay
Format: functional, organism-based
Conditions: Human immunodeficiency virus 1, N119, TZM-bl
Procedure, shortened: as §3

| SMILES | IC50 [µM] |
| --- | --- |
| Cc1cc(C)cc(-n2ncc3c(=O)[nH]c(C)cc32)c1 | 3.24 |
| Cc1ccnc2c1NC(=O)c1cccnc1N2C1CC1 [NEVIRAPINE] | 140 |

System: not listed separately
Test: Therapeutic index, ratio of CC50 for human TZM-bl cells to IC50 for antiviral activity against HIV1 N119 infected in human TZM-bl cells
Format: toxicity, cell-based
Conditions: read-out: Ratio CC50/IC50
Procedure, shortened: as §4

| SMILES | selectivity ratio |
| --- | --- |
| Cc1cc(C)cc(-n2ncc3c(=O)[nH]c(C)cc32)c1 | 210 |
| Cc1ccnc2c1NC(=O)c1cccnc1N2C1CC1 [NEVIRAPINE] | 4.3 |

System: not listed separately
Test: Cytotoxicity against human PBMC cells assessed as reduction in cell viability incubated for 5 days by MTT assay
Format: cell-based
Conditions: not given
Procedure, shortened: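 PBMCs (0.2×10^6 cells/well) were activated with PHA-p (5 µg/mL) and IL-2 (5 U/mL) and exposed to serial two-fold compound dilutions at 37 °C, 5% CO2, for 5 days. Viability was measured by MTT and CC50 calculated.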

| SMILES | CC50 at 120 h [µM] |
| --- | --- |
| Cc1cc(C)cc(-n2ncc3c(=O)[nH]c(C)cc32)c1 | 592 |
| Cc1cn([C@H]2C[C@H](N=[N+]=[N-])[C@@H](CO)O2)c(=O)[nH]c1=O [ZIDOVUDINE] | 1070 |
| Cc1ccnc2c1NC(=O)c1cccnc1N2C1CC1 [NEVIRAPINE] | 1000 |

System: Human immunodeficiency virus 1
Test: Antiviral activity against HIV1 VB51 infected in human PBMC cells incubated for 5 days by bright Glo-luciferase reporter gene assay
Format: functional, organism-based
Conditions: Human immunodeficiency virus 1, VB51, 120 h
Procedure, shortened: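 PBMCs (0.2×10^6 cells/well) were activated with PHA-p (5µg/mL) and IL-2 (5U/mL). Sub-toxic concentrations, chosen from a 5-day MTT CC50 at 37 °C in 5% CO2, were used against R5-tropic HIV-1 VB51.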

| SMILES | IC50 [µM] |
| --- | --- |
| Cc1cc(C)cc(-n2ncc3c(=O)[nH]c(C)cc32)c1 | 8.65 |
| Cc1ccnc2c1NC(=O)c1cccnc1N2C1CC1 [NEVIRAPINE] | 0.19 |

System: Human immunodeficiency virus 1
Test: Antiviral activity against HIV1 NL4.3 infected in human TZM-bl cells measured upto 3 hrs by bright Glo-luciferase reporter gene assay
Format: functional, organism-based
Conditions: not given
Procedure, shortened: (§5)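 Time-of-addition: TZM-bl cells seeded at 10^4 cells/well and incubated overnight, then infected with HIV-1 NL4.3 (400 TCID50) in complete DMEM containing […] DEAE-dextran. Compounds and reference antiretrovirals were applied at five times their IC50 at 0, 1, 2, 3, 4, 6, 8, 10, 18 and 24 h post infection. Luciferase (RLU) was read 48 h post infection, in triplicate, as mean±SD.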

| SMILES | Activity |
| --- | --- |
| Cc1cc(C)cc(-n2ncc3c(=O)[nH]c(C)cc32)c1 | Active |

System: Human immunodeficiency virus 1
Test: Antiviral activity against HIV1 NL4.3 infected in human TZM-bl cells measured upto 10 hrs by bright Glo-luciferase reporter gene assay
Format: functional, organism-based
Conditions: not given
Procedure, shortened: as §5

| SMILES | Activity |
| --- | --- |
| Cc1cc(C)cc(-n2ncc3c(=O)[nH]c(C)cc32)c1 | Active |

System: Human immunodeficiency virus 1
Test: Antiviral activity against HIV1 NARI-DR infected in human TZM-bl cells incubated for 48 hrs by bright Glo-luciferase reporter gene assay
Format: functional, organism-based
Conditions: Human immunodeficiency virus 1, NARI-DR
Procedure, shortened: as §3

| SMILES | IC50 [µM] |
| --- | --- |
| Cc1cc(C)cc(-n2ncc3c(=O)[nH]c(C)cc32)c1 | 2.53 |
| Cc1ccnc2c1NC(=O)c1cccnc1N2C1CC1 [NEVIRAPINE] | 232 |

System: not listed separately
Test: Therapeutic index, ratio of CC50 for human TZM-bl cells to IC50 for antiviral activity against HIV1 NARI-DR infected in human TZM-bl cells
Format: toxicity, cell-based
Conditions: read-out: Ratio CC50/IC50
Procedure, shortened: as §4

| SMILES | selectivity ratio |
| --- | --- |
| Cc1cc(C)cc(-n2ncc3c(=O)[nH]c(C)cc32)c1 | 268 |
| Cc1ccnc2c1NC(=O)c1cccnc1N2C1CC1 [NEVIRAPINE] | 2.6 |

System: not listed separately
Test: Therapeutic index, ratio of CC50 for human PBMC cells to IC50 for antiviral activity against HIV1 VB51 infected in human PBMC cells
Conditions: not given

| SMILES | selectivity ratio |
| --- | --- |
| Cc1cc(C)cc(-n2ncc3c(=O)[nH]c(C)cc32)c1 | 68 |
| Cc1ccnc2c1NC(=O)c1cccnc1N2C1CC1 [NEVIRAPINE] | 5280 |
